Measurements as given in ChEMBL document CHEMBL4229344 (Eur J Med Chem, 2018).
Activity calls are given as the source filed them. No cut-off for these calls is given here.

Assays:
[1] = molecular target: Maternal embryonic leucine zipper kinase (Homo sapiens) (UniProt Q14680); test: Binding affinity to wild-type human full length MELK (M1 to V651 residues) expressed in bacterial expression system assessed as residual binding level at 1 uM by Kinomescan method relative to control
Method in brief: (§1)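 KINOMEscan competition binding against 468 purified kinases/mutants, test compound at 1 µM; residual binding relative to control.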

[2] = molecular target: Mitogen-activated protein kinase kinase kinase 3 (Homo sapiens) (UniProt Q99759); test: Binding affinity to wild-type human partial length MAP3K3 (E320 to Y626 residues) expressed in mammalian expression system assessed as residual binding level at 1 uM by Kinomescan method relative to control
[3] = molecular target: Serine/threonine-protein kinase pim-1 (Homo sapiens) (UniProt P11309); test: Binding affinity to wild-type human partial length PIM1 (A15 to K313 residues) expressed in bacterial expression system assessed as residual binding level at 1 uM by Kinomescan method relative to control
NCI-H1703 = test: Cell cycle arrest in human NCI-H1703 cells assessed as accumulation at G0/G1 phase after 72 hrs by propidium iodide/RNase staining-based flow cytometric analysis; assay type: functional
Method in brief: (§2)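 Cells treated with compound or DMSO for the stated periods, fixed overnight in 70% cold ethanol at −20 °C, stained with PI/RNase buffer, then analysed by flow cytometry for cell-cycle distribution. For NCI-H1703 stimulation, PDGF AA was used at 100 ng/mL.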

[4] = molecular target: Mitogen-activated protein kinase 13 (Homo sapiens) (UniProt O15264); test: Binding affinity to wild-type human full length p38-delta (M1 to L365 residues) expressed in bacterial expression system assessed as residual binding level at 1 uM by Kinomescan method relative to control; method in brief: as §1
[5] = molecular target: Ribosomal protein S6 kinase alpha-4 (Homo sapiens) (UniProt O75676); test: Binding affinity to wild-type human partial length C-terminal RPS6KA4 kinase domain 2 (M375 to T705 residues) expressed in mammalian expression system assessed as residual binding level at 1 uM by Kinomescan method relative to control
[6] = test system: Mast/stem cell growth factor receptor Kit (Homo sapiens), P10721 [D816V]; test: Binding affinity to human partial length KIT D816V mutant (I571 to D952 residues) expressed in bacterial expression system assessed as residual binding level at 1 uM by Kinomescan method relative to control
Method in brief: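 Kinome-wide single-concentration binding screen (KINOMEscan) at 1 μM against a panel of 468 purified kinases and mutants. Read-out is relative binding of each kinase compared with control. Selectivity across the panel was summarised as an S(10) score.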

EOL1 [7] = test: Antitumor activity against human EOL-1 cells xenografted in nu/nu mouse assessed as induction of apoptosis at 25 to 100 mg/kg/day, ip by DAB staining-based TUNEL assay; assay type: functional, organism-based
Method in brief: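 Female nu/nu mice (6 weeks) given subcutaneous right-flank injection of 5 million EOL-1 cells in PBS/Matrigel 1:1. At 200–400 mm3 tumors, randomized to groups of 6 and dosed daily i.p. for 14 days at 25, 50 or 100 mg/kg/d in 0.5% methylcellulose/0.4% Tween80. Tumor volume = W²×L/2, measured daily.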

[8] = molecular target: Calcium/calmodulin-dependent protein kinase type 1D (Homo sapiens) (UniProt Q8IU85); test: Binding affinity to wild-type human partial length CAMK1D (M1 to K299 residues) expressed in bacterial expression system assessed as residual binding level at 1 uM by Kinomescan method relative to control
Method in brief: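 Kinome-wide competition binding screen against a panel of 468 purified kinases/mutants, with the test compound at a single concentration of 1 μM. Read-out is the relative binding activity of each kinase in the presence of compound.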

[9] = molecular target: Glycogen synthase kinase-3 beta (Homo sapiens) (UniProt P49841); test: Binding affinity to wild-type human full length GSK3B (M1 to T433 residues) expressed in mammalian expression system assessed as residual binding level at 1 uM by Kinomescan method relative to control; method in brief: as §1
[10] = molecular target: Serine/threonine-protein kinase D2 (Homo sapiens) (UniProt Q9BZL6); test: Binding affinity to wild-type human partial length PRKD2 (A519 to E838 residues) expressed in bacterial expression system assessed as residual binding level at 1 uM by Kinomescan method relative to control
[11] = molecular target: Serine/threonine-protein kinase 24 (Homo sapiens) (UniProt Q9Y6E0); test: Binding affinity to wild-type human partial length MST3 (A30 to S311 residues) expressed in bacterial expression system assessed as residual binding level at 1 uM by Kinomescan method relative to control
[12] = molecular target: Serine/threonine-protein kinase PAK 4 (Homo sapiens) (UniProt O96013); test: Binding affinity to wild-type human partial length PAK4 (Q144 to R438 residues) expressed in bacterial expression system assessed as residual binding level at 1 uM by Kinomescan method relative to control
[13] = molecular target: Cyclin-dependent kinase 2 (Homo sapiens) (UniProt P24941); test: Binding affinity to wild-type human full length CDK2 (M1 to L298 residues) expressed in bacterial expression system assessed as residual binding level at 1 uM by Kinomescan method relative to control
Method in brief: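 Single-concentration (1 μM) competition-binding screen run by KINOMEscan against a panel of 468 purified kinases and mutants. The read-out is the relative binding activity of the test compound to each kinase.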

[14] = molecular target: BDNF/NT-3 growth factors receptor (Homo sapiens) (UniProt Q16620); test: Binding affinity to wild-type human partial length TRKB (Q547 to G838 residues) expressed in mammalian expression system assessed as residual binding level at 1 uM by Kinomescan method relative to control
[15] = molecular target: RAF proto-oncogene serine/threonine-protein kinase (Homo sapiens) (UniProt P04049); test: Binding affinity to wild-type human partial length RAF1 (I330 to T640 residues) expressed in bacterial expression system assessed as residual binding level at 1 uM by Kinomescan method relative to control
[16] = molecular target: Serine/threonine-protein kinase N1 (Homo sapiens) (UniProt Q16512); test: Binding affinity to wild-type human partial length PKN1 (E598 to C948 residues) expressed in bacterial expression system assessed as residual binding level at 1 uM by Kinomescan method relative to control
EOL1 [17] = test: Cell cycle arrest in human EOL-1 cells assessed as accumulation at G0/G1 phase at 0.01 to 0.3 uM after 12 hrs by propidium iodide/RNase staining-based flow cytometric analysis; assay type: functional; method in brief: as §2
[18] = molecular target: Ribosomal protein S6 kinase alpha-3 (Homo sapiens) (UniProt P51812); test: Binding affinity to wild-type human partial length C-terminal RSK2 kinase domain 2 (V402 to S715 residues) expressed in mammalian expression system assessed as residual binding level at 1 uM by Kinomescan method relative to control
[19] = molecular target: Serine/threonine-protein kinase Nek3 (Homo sapiens) (UniProt P51956); test: Binding affinity to wild-type human full length NEK3 (M1 to R506 residues) expressed in mammalian expression system assessed as residual binding level at 1 uM by Kinomescan method relative to control; method in brief: as §1
[20] = molecular target: Serine/threonine-protein kinase 25 (Homo sapiens) (UniProt O00506); test: Binding affinity to wild-type human partial length YSK1 (V14 to H295 residues) expressed in bacterial expression system assessed as residual binding level at 1 uM by Kinomescan method relative to control

Cc1ccc(NC(=O)c2ccc(CN(CCN(C)C)C(=O)c3cccnc3)cc2)cc1Nc1nccc(-c2cccnc2)n1 gave an Activity [1] of 84%, an Activity [2] of 86% and an Activity [3] of 98%. The Activity (NCI-H1703) was “Dose-dependent effect”, the Activity [4] was 79% and the Activity [5] was 100%. For the same compound, the Activity [6] was 88%, the Activity (EOL1 [7]) was “Active” and the Activity [8] was 84%. The Activity [9] was 87%, the Activity [10] was 93% and the Activity [11] was 100%. It also gave an Activity [12] of 98%, an Activity [13] of 95% and an Activity [14] of 100%. For the same compound, the Activity [15] was 100%, the Activity [16] was 100% and the Activity (EOL1 [17]) was “Active”. For the same compound, the Activity [18] was 100%, the Activity [19] was 73% and the Activity [20] was 100%.
